ARNT TACC3 PPI: disrupts binding between human ARNT and TACC3; AlphaScreen His-ARNT PAS-B/GST-TACC3 binding, luminescence; TACC3 fragment carries E629A point mutation; hit rate 0.66% among 390,000; Q9Y6A5; inhibition, % at 9.99 µM;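 active = mean inhibition of replicates at least 50% and at least half of replicates each reaching 50%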;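 note: 0% = complete ARNT plus TACC3 wells and 100% = ARNT alone without TACC3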
CaV13 FRET inh: Disruptors of the CACNA1D IQ motif to Ca2+-dependent inactivation inhibitor domain association, primary screening, Förster resonance energy transfer in intact living …; hit rate 0.098% among 340,000; HEK cells, CFP/YFP FRET ICDI-IQ, plate reader, 10 min; percent FRET-ratio fall versus neutral wells; inhibition, % at 12.3 µM; AID 743397;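 active = mean replicate inhibition of at least 30% and at least 1% of replicates passing that level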;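 note: 0% = median of the neutral control wells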
CAL PDZ FP-1: CAL PDZ (human) peptide binding inhibition. Q9HD26. purified CAL PDZ, TMR-peptide fluorescence polarization, 1 h. inhibition, % at 24.9 µM. hit rate 0.92% among 300,000;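 active = mean inhibition of at least 30% with at least half of replicates also reaching 30%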;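 note: 0% = DMSO neutral control and 100% = excess unlabeled competitor peptide PRC23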
CAL PDZ FP-2: blocks peptide binding to human CAL PDZ domain; Q9HD26; purified CAL PDZ, TMR-peptide fluorescence polarization, 1 h; inhibition, % at 20 µM; hit rate 0.02% among 330,000; AID 504414;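 active = highest replicate inhibition of at least 40%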;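 note: plate controls were DMSO neutral control wells for no effect and unlabeled competitor peptide control wells for full effect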
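Control set: unlabelled peptide and DMSO controls / Material: purified CerCALP PDZ construct / Timing: 1 h incubation at room temperature before polarization reading / Doses: 20 µM, one dose / Detection: fluorescence polarization (mP)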
* marks the source's active call; other numbers are inactive results. A selection: hits, their analogues and other compounds. The true share with any hit is near 1.2%.

Screening O=C(CSc1cccc2cccnc12)OCC(=O)c1ccccc1 returned ARNT TACC3 PPI 53*, CAL PDZ FP-1 -4 and CAL PDZ FP-2 0.
`COc1cccc2c1C(=N)c1c(O)c3c(c(O)c1C2=O)CC(O)(C(C)=O)CC3OC1CC(N)C(O)C(C)O1` (stereo not drawn) gave ARNT TACC3 PPI 49*, CAL PDZ FP-1 -5 and CAL PDZ FP-2 4.
For COCCNC(=O)c1onc(CSc2ccc(F)cc2)c1C(=O)NCCOC the results were CaV13 FRET inh -10, CAL PDZ FP-1 31* and CAL PDZ FP-2 -1.
`CCCC(=O)Nc1ccc2c(c1)C(=O)N(C)[C@H]1CC[C@H](CC(=O)NCc3ccccc3F)O[C@H]1CO2` gave ARNT TACC3 PPI -4.
`C=CC[C@H]1C=C[C@@H](C(C(=O)OC)C(=O)OC)CN1C(C)=O` gave ARNT TACC3 PPI 57*, CaV13 FRET inh -8, CAL PDZ FP-1 -5 and CAL PDZ FP-2 -1.
`Cc1ccc(S(=O)(=O)NCC[C@H]2CC[C@H](NC(=O)c3cnccn3)[C@H](CO)O2)cc1` gave ARNT TACC3 PPI 9.
For N#CC1=C(N)OC2=C(C(=O)CCC2)C1c1cc2c(cc1Br)OCO2 (stereo not drawn) the results were ARNT TACC3 PPI 3, CaV13 FRET inh 60*, CAL PDZ FP-1 -4 and CAL PDZ FP-2 -2.
CC=Cc1ccc2n(c1=O)C[C@H]1[C@H](CO)[C@@H](C(=O)Nc3ccccc3)[C@@H]2N1C(=O)CC1CC1 (mixture of isomers) was read as ARNT TACC3 PPI -3.
For O=C(COC(=O)CCN1C(=O)c2ccccc2C1=O)Nc1ccc(S(=O)(=O)N2CCCC2)cc1 the results were ARNT TACC3 PPI -6, CaV13 FRET inh -8, CAL PDZ FP-1 1 and CAL PDZ FP-2 -3.
CCOc1cc(/C=N/NC(N)=S)cc(Br)c1OCc1ccccc1C was read as ARNT TACC3 PPI -1, CAL PDZ FP-1 0 and CAL PDZ FP-2 -1.
Screening COc1ccc(NC(=O)Nc2ccc3c(c2)CC(=O)N([C@H](C)CO)C[C@H](C)[C@H](CN(C)Cc2ccccc2)O3)cc1 returned ARNT TACC3 PPI 3.
`Cc1nnc(NC(=O)c2ccc(S(=O)(=O)N3CC(C)OC(C)C3)cc2)o1` (stereo not drawn) gave ARNT TACC3 PPI 64*, CAL PDZ FP-1 -3 and CAL PDZ FP-2 0.
Screening COc1ccc(CN(C)C[C@H]2OCCCC[C@@H](C)Oc3ccc(NS(=O)(=O)c4ccc(Cl)cc4)cc3C(=O)N([C@H](C)CO)C[C@H]2C)cc1 returned ARNT TACC3 PPI 6.
Screening COc1ccc(/C=N/NC(=O)c2ccc(CN3C(=O)c4cccc5cccc3c45)cc2)cc1O returned ARNT TACC3 PPI 1, CaV13 FRET inh -6, CAL PDZ FP-1 77* and CAL PDZ FP-2 -1.
For CCOC(=O)c1c(C)n(C)c2ccc(OCC(O)CN3CCCCCC3)cc12 (stereo not drawn) the results were ARNT TACC3 PPI 11, CaV13 FRET inh -5 and CAL PDZ FP-2 0.
COCCn1c(SCC(=O)NCc2ccc3c(c2)OCO3)nnc1C(C)C was read as ARNT TACC3 PPI -3, CaV13 FRET inh -7, CAL PDZ FP-1 3 and CAL PDZ FP-2 -3.
For CCOc1ccccc1NC(=O)C(=O)N/N=C/c1cc(Br)ccc1O the results were ARNT TACC3 PPI -3, CaV13 FRET inh -5, CAL PDZ FP-1 67* and CAL PDZ FP-2 0.
For Cn1nc(C(=O)Nc2cccnc2)c2ccccc2c1=O the results were ARNT TACC3 PPI 46*, CaV13 FRET inh -3 and CAL PDZ FP-1 -5.
For S=c1[nH]nc(-c2ccccn2)n1/N=C/c1ccc(-c2ccccc2Cl)o1 the results were ARNT TACC3 PPI 56*, CaV13 FRET inh -2, CAL PDZ FP-1 -4 and CAL PDZ FP-2 -1.
`CCN1[C@@H]2c3ccc(C4=CCCCC4)c(=O)n3C[C@H]1[C@H](CO)[C@H]2C(=O)N1CCc2ccccc2C1` gave ARNT TACC3 PPI 5.
For Cc1[nH]nc(NCCO)c1[N+](=O)[O-] the results were ARNT TACC3 PPI -3, CaV13 FRET inh 5, CAL PDZ FP-1 31* and CAL PDZ FP-2 5.
`O=C(Nc1ccc(S(=O)(=O)N2CCCC2)cc1)c1ccc(OCC2CCCO2)cc1` (stereo not drawn) gave ARNT TACC3 PPI -1, CaV13 FRET inh 1, CAL PDZ FP-1 53* and CAL PDZ FP-2 -3.
For C[C@H](CO)N1C[C@H](C)[C@@H](CN(C)Cc2ccc(C(=O)Nc3ccccc3N)cc2)Oc2ccc(N(C)C)cc2CC1=O the results were ARNT TACC3 PPI 45*.
For O=C(CCN1CCOCC1)c1ccccc1 the results were ARNT TACC3 PPI 0, CaV13 FRET inh -8, CAL PDZ FP-1 10 and CAL PDZ FP-2 0.
`Cc1ccc(S(=O)(=O)N2CCN(C(=O)N(C)C)CC2)cc1` gave ARNT TACC3 PPI -4, CaV13 FRET inh -5, CAL PDZ FP-1 -5 and CAL PDZ FP-2 67*.
`Cc1c(NC(=O)C(C)Sc2ccccc2)c(=O)n(-c2ccccc2)n1C` (stereo not drawn) gave ARNT TACC3 PPI -12, CAL PDZ FP-1 -2 and CAL PDZ FP-2 0.
`COc1ccc(OCC(=O)Nc2ccc3c(c2)nc(CN2CCCC2)n3C)cc1` gave ARNT TACC3 PPI -12, CaV13 FRET inh -5, CAL PDZ FP-1 58* and CAL PDZ FP-2 -1.
`COc1ccc(C2=Nn3c(nnc3-c3ccccc3OC)SC2)cc1OC1CCOC1` (stereo not drawn) gave ARNT TACC3 PPI 47*, CaV13 FRET inh -6, CAL PDZ FP-1 0 and CAL PDZ FP-2 0.
For CC(C)N1CCc2c(sc(NC(=O)C3CCCCC3)c2C(N)=O)C1 the results were ARNT TACC3 PPI -2, CaV13 FRET inh -5 and CAL PDZ FP-2 0.
`C(=C\c1ccc2ccccc2n1)/c1ccccc1` gave ARNT TACC3 PPI 5, CaV13 FRET inh -5, CAL PDZ FP-1 -6 and CAL PDZ FP-2 -2.
Screening C[C@@H]1CCCCO[C@H](CN(C)C(=O)Cc2ccccc2)[C@H](C)CN([C@H](C)CO)C(=O)c2cc(NC(=O)Nc3ccc(F)cc3)ccc2O1 returned ARNT TACC3 PPI -3.
`COc1ccc(S(=O)(=O)Nc2cccc3c2O[C@H](CN(C)Cc2ccc(C(=O)Nc4ccccc4N)cc2)[C@H](C)CN([C@H](C)CO)C3=O)cc1` gave ARNT TACC3 PPI -3.
`CS(=O)(=O)Nc1ccc(C2=NN(C(=O)c3ccco3)C(c3ccco3)C2)cc1` (stereo not drawn) gave ARNT TACC3 PPI 7, CAL PDZ FP-1 33* and CAL PDZ FP-2 -2.
Screening CCNC1=C(Cl)C(=O)c2ccccc2C1=O returned ARNT TACC3 PPI 15, CaV13 FRET inh -6, CAL PDZ FP-1 5 and CAL PDZ FP-2 0.
`Cc1cccc(C)c1NC(=S)N/N=C/c1c(Cl)cccc1Cl` gave ARNT TACC3 PPI -4, CaV13 FRET inh -5, CAL PDZ FP-1 33* and CAL PDZ FP-2 -2.
For O=C1CC(c2ccc(O)cc2)Oc2cc(O)cc(O)c21 (stereo not drawn) the results were ARNT TACC3 PPI -2, CaV13 FRET inh -5, CAL PDZ FP-1 -3 and CAL PDZ FP-2 0.
`CCOc1ccc(C(=O)NNC(=O)CNC(=O)c2ccc(C)s2)cc1OC` gave ARNT TACC3 PPI 3, CaV13 FRET inh -2, CAL PDZ FP-1 -2 and CAL PDZ FP-2 -1.
CNC[C@@H]1Oc2cc(-c3ccccc3F)ccc2S(=O)(=O)N([C@H](C)CO)C[C@H]1C was read as ARNT TACC3 PPI -12.
